The results in this text go back to ChEMBL document CHEMBL2086353, “Design, synthesis and structure-activity relationship of novel inhibitors against H5N1 hemagglutinin-mediated membrane fusion” (Eur J Med Chem, 2012).

Active and inactive are the calls of the source. No cut-off for these calls is given here.

The nature of test [1]: Inhibition of Influenza A virus (A/Anhui/1/2005(H5N1)) hemagglutininin-mediated membrane fusion assessed as inhibition of H5N1 pesudovirus infection of MDCK cells using A/Anhui/1/2005(H5N1) hemagglutinin plasmid and NA plasmid from N1 subtype strain A/Thailand/Kan353/ 2004 infected in 293T cells by luciferase reporter gene assay. It counts as cell-based. The gist of the method: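 MDCK target cells grown in DMEM with glutamine and 10% FCS. Compound at indicated concentrations preincubated with H5N1 HA/NA-pseudotyped luciferase-reporter particles (1 ng p24/well) for 30 min at 37 °C. Mixture then added to cells for 48 h. Cells PBS-washed and lysed, and luciferase activity read on a luminometer.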
(A reporter such as luciferase makes a cellular process visible.)

The next test concerns MDCK. Briefly: Inhibition of Vesicular stomatitis virus G hemagglutininin-mediated membrane fusion assessed as inhibition of […] infection of MDCK cells by luciferase reporter gene assay. The format is cell-based. An outline of the steps: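 Specificity control: VSV-G-pseudotyped luciferase-reporter particles replace the H5N1 pseudovirus. Compound preincubated with particles (1 ng p24/well) for 30 min at 37 °C, then added to MDCK cells (DMEM, 10% FCS) for 48 h. Lysate luciferase read on a luminometer.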

The subject of another test is Influenza A virus. Kind of test: Antiviral activity against Influenza A virus (A/Thailand/Kan353/2004(H5N1)) assessed as inhibition of viral infection. It counts as functional, organism-based.

As to `O=C(NCCN1CCCCC1)c1cncc(Br)c1`, the concentration for half-maximal inhibition (IC50) – broadly, the point on the concentration scale where inhibition reaches its midpoint – in test [1] was determined as 5.13 µM. Regarding `O=C(NCCc1cccs1)c1cc(F)cc(C(F)(F)F)c1`, the inhibition result with MDCK was “inactive”. In addition, the IC50 in test [1] worked out at 0.22 µM. For `O=C(NCCN1CCCC1)c1cc(F)cc(C(F)(F)F)c1`, in the test on MDCK, the inhibition result is “inactive”. The half-maximal inhibitory concentration (IC50) in test [1] is 0.38 µM. Regarding `CN1CCN(CCCNC(=O)c2cc(C(F)(F)F)cc(C(F)(F)F)c2)CC1`, the half-maximal inhibitory concentration (IC50) in test [1] was determined as 66.6 µM.

Regarding `O=C(NCCc1ccccc1)c1cc(F)cc(C(F)(F)F)c1`, in test [1], the concentration for half-maximal inhibition (IC50) worked out at 0.33 µM.

With `CC(NC(=O)c1cc(F)cc(C(F)(F)F)c1)c1ccc2ccccc2c1` (stereo unspecified), the concentration for half-maximal inhibition (IC50) in test [1] worked out at 49 µM.

Turning to `O=C(NCCc1cccs1)c1cncc(Br)c1`, the IC50 in test [1] was determined as 7.61 µM. Take `O=C(NCCc1ccccc1)c1cc(C(F)(F)F)cc(C(F)(F)F)c1`: the concentration for half-maximal inhibition (IC50) in test [1] was 2.47 µM. The same measure, in the same setting: with `O=C(NCCc1cccs1)c1cncc(Cl)c1` the figure was 9.2 µM. In the case of `O=C(NCCN1CCCCC1)c1cc(F)cc(C(F)(F)F)c1`, the IC50 in the test on Influenza A virus turned out to be 27 µM; in test [1], 0.37 µM. For `O=S(=O)(NCCN1CCCCC1)c1cccc(C(F)(F)F)c1`, the 50% inhibitory concentration (IC50) in test [1] was determined as 54.9 µM. Still for that read-out and setting: for `O=C(NC1CCCCC1)c1cccc(C(F)(F)F)c1` the value was 7.8 µM. Still for that read-out and setting: for `O=C(NCCN1CCOCC1)c1cc(C(F)(F)F)cc(C(F)(F)F)c1` the value was 9.89 µM.

Consider `O=C(NCCN1CCCCC1)c1cc(C(F)(F)F)cc(C(F)(F)F)c1`, for which, in test [1], the 50% inhibitory concentration (IC50) worked out at 2.51 µM. Same read-out and setting: with `O=C(NCCc1ccccc1)c1cccc(C(F)(F)F)c1` the figure was 80 µM; with `O=C(NCCOC(=O)c1cc(F)cc(C(F)(F)F)c1)c1cc(F)cc(C(F)(F)F)c1`, 60 µM.

On to `O=C(NCCc1cccs1)c1cc(C(F)(F)F)cc(C(F)(F)F)c1`, for which the half-maximal inhibitory concentration (IC50) in test [1] is 2.44 µM.

Take `CC(NC(=O)c1cc(C(F)(F)F)cc(C(F)(F)F)c1)c1ccc2ccccc2c1` (stereo unspecified): in test [1], the IC50 was 40.8 µM.

As to `CN1CCN(CCCNC(=O)c2cc(F)cc(C(F)(F)F)c2)CC1`, the IC50 in test [1] is 84.3 µM. With `O=C(NCCN1CCCC1)c1cc(O)c(O)cc1O`, the IC50 in test [1] turned out to be 41.5 µM. On the same count and under the same terms, for `O=C(NCc1cccnc1)c1cc(C(F)(F)F)cc(C(F)(F)F)c1` the value was 2.46 µM. On the same count and under the same terms, for `O=C(NCCN1CCOCC1)c1cc(F)cc(C(F)(F)F)c1` the value was 1.22 µM. As to `O=C(NCc1ccncc1)c1cc(F)cc(C(F)(F)F)c1`, the inhibition entry in the test on MDCK was “inactive”. Further, in test [1], the IC50 came out at 0.56 µM. For the compound `O=C(NCCN1CCCC1)c1cc(C(F)(F)F)cc(C(F)(F)F)c1`, in test [1], the IC50 was 1.71 µM. On the same count and under the same terms, for `O=C(NCCN1CCCCC1)c1cncc(Cl)c1` the value was 6.25 µM; for `O=C(OCCN1CCCCC1)c1cc(F)cc(C(F)(F)F)c1`, 61.2 µM. On the same count and under the same terms, for `O=C(NCCc1cccs1)c1cccc(C(F)(F)F)c1` the value was 4.33 µM.
